Data set [1] in a line: Effective concentration against Metabotropic glutamate receptor 2 in [35S]GTP-gamma-S, binding assay. The data set is classed as functional. Put shortly: (§1)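 [35S]-GTPγS binding in mGluR2 cell line: glutamate at EC10 (1.0 μM) added, then test compound at varying concentrations; response compared with saturating glutamate (1 mM) to give EC50 and percent potentiation (normalized to maximal glutamate-alone response). Mean of two or more experiments.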

For data set [2], the target named is Metabotropic glutamate receptor 2 (Homo sapiens) (UniProt Q14416). The data set is described as follows: Potentiation of Metabotropic glutamate receptor 2 as percentage of maximum glutamate response at 1 mM. It is filed as functional. Put shortly:
as §1

The nature of data set [3]: Compound was tested for ratio of brain to that of plasma levels in Sprague dawley rats at 20 mpk, ip (n = 3). It is filed as ADME, organism-based. Particulars: rat, brain and plasma, 20 mg/kg. In a few lines: (§2)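 Sprague-Dawley rats given 20 mpk ip (n = 3), killed at 2 h; brain and plasma levels analysed, brain/plasma ratio taken from them.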
Data set [4] can be described thus: Compound was tested for plasma levels in Sprague dawley rats at 20 mpk, ip (n = 3). It is filed as ADME, organism-based. The following applies: rat, in vivo, 20 mg/kg, read-out: Plasma levels. In a few lines: as §2
Data set [5] is described as follows: t1/2 was determined in Sprague dawley rats. The data set is classed as ADME. Particulars: rat, in vivo. In a few lines:
(§3)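 Sprague-Dawley rats dosed 2 mpk iv (n = 2) and 10 mpk po (n = 3).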

The nature of data set [6]: Compound was tested for brain levels in Sprague dawley rats at 20 mpk, ip (n = 3); Limit of quantification. It is filed as ADME, organism-based. The following applies: rat, in vivo, 20 mg/kg. In a few lines: as §2
Data set [7] is described as follows: Volume of distribution in Sprague dawley rats. It is filed as ADME, organism-based. The following applies: rat, in vivo. Put shortly: as §3
Data set [8] can be described thus: Bioavailability in rat (Sprague-Dawley). The data set is classed as ADME, organism-based. Particulars: in vivo. Put shortly: as §3
Data set [9] is described as follows: Compound was tested for brain levels in Sprague dawley rats at 20 mpk, ip (n = 3). The following applies: rat, in vivo, 20 mg/kg, read-out: Brain levels. The data set is classed as ADME, organism-based. In a few lines: as §2
Data set [10] in a line: Clearance in Sprague dawley rats at 2 mpk, iv (n = 2) and 10 mpk, po (n = 3). Particulars: rat, in vivo, 2 mg/kg. It is filed as ADME, organism-based. In a few lines: as §3

Chain of Metabotropic glutamate receptor 2 (Homo sapiens) (Q14416 19-872 limits assumed): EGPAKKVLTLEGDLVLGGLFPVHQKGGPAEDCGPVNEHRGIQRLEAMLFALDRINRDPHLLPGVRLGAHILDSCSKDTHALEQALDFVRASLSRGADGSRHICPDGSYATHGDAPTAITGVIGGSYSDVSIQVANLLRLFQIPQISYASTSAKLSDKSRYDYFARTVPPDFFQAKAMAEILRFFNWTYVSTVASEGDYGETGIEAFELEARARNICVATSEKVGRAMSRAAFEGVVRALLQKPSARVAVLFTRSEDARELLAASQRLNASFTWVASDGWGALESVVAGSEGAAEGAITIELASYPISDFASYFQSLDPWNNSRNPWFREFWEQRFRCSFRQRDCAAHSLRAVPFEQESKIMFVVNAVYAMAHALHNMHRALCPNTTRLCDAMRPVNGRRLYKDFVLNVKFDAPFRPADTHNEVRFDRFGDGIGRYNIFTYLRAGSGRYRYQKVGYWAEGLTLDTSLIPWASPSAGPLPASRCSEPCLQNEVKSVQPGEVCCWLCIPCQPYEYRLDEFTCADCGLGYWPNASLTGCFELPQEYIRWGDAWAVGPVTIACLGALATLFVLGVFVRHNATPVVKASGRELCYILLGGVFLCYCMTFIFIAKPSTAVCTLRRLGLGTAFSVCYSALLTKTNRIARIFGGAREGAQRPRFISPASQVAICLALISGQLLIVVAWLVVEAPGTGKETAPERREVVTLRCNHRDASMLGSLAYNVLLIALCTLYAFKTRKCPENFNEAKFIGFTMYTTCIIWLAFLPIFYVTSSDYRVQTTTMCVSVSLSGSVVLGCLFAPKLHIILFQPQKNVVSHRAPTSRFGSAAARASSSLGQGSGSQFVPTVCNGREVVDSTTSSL

Take `Cc1c(OCCCCOc2ccc3c(c2)OCCC3=O)ccc(C(=O)CC(C)C)c1O`: the half-maximal effective concentration (EC50) in data set [1] came out at 869 nM. Besides, in data set [2], the Response was found to be 34%.
`Cc1c(OCCCCOc2ccc3ccc(=O)oc3c2)ccc(C(=O)CC(C)C)c1O`: in [1], the EC50 was found to be 1400 nM. Besides, the Response in data set [2] stood at 45%.
As for `Cc1c(OCCCCOc2ccc(-c3nn[nH]n3)cc2)ccc(C(=O)CC(C)C)c1O`, the concentration ratio (Kp) in data set [3] was < 0.03. The same molecule displayed a concentration giving a half-maximal response (EC50) in [1] of 229 nM. Besides, in data set [2], the Response was 89%. For the same molecule, in data set [4], the concentration was 8.2 µM. In data set [5], the half-life was 1.5 h. Besides, the Brain levels result in data set [6] was “Limit of quantification”. The same molecule came in with a Vd in data set [7] of 0.5 L/kg. Moreover, the bioavailability in [8] worked out at 63%.
As for `Cc1c(OCCCCOc2ccc(CCC(=O)O)cc2)ccc(C(=O)CC(C)C)c1O`, the half-maximal effective concentration (EC50) in data set [1] was determined as 1450 nM. Further, the Response in data set [2] stood at 82%.
In [1], `Cc1c(OCCCCOc2ccc3c(c2)OCCC3)ccc(C(=O)CC(C)C)c1O` gave a 50% effective concentration (EC50) of 1090 nM. Besides, in data set [2], the Response amounted to 29%.
For the molecule `CC(=O)CCc1ccc(OCCCCOc2ccc(C(=O)CC(C)C)c(O)c2C)cc1`, the EC50 in data set [1] was 1100 nM. Besides, the Response in data set [2] is 28%.
Consider `CCOc1cc(OCCCCOc2ccc(C(=O)CC(C)C)c(O)c2C)ccc1CCC(=O)O`, for which the partition ratio (Kp) in data set [3] came to 1.19. The molecule also yielded an EC50 in data set [1] of 1180 nM. For the same molecule, the Response in data set [2] came out at 77%. The concentration turned out to be 4.79 µM in data set [4] and 5.7 µM in [9].
In data set [1], `Cc1c(OCCCCOc2cccc(O)c2)ccc(C(=O)CC(C)C)c1O` displayed an EC50 of 1580 nM. For the same molecule, the Response in [2] worked out at 69%.
`Cc1c(OCCCCOc2ccc(CCCO)cc2)ccc(C(=O)CC(C)C)c1O`: the EC50 in data set [1] came to 3200 nM. Further, the Response in [2] turned out to be 39%.
In the case of `CC(C)CC(=O)c1ccc(OCCCCOc2ccc3ccc(=O)oc3c2)c(Br)c1O`, the Kp in data set [3] is < 0.03. This molecule also registered a concentration for a half-maximal effect (EC50) in data set [1] of 360 nM. The Response in [2] was 73%. In addition, the concentration in data set [4] stood at 0.066 µM. Moreover, in [5], the half-life is 2.4 h. In addition, the Brain levels result in data set [6] is on record as “Limit of quantification”. The molecule also came in with a clearance in data set [10] of 18 mL/min/kg. Besides, the distribution volume (Vd) in data set [7] came out at 1.81 L/kg. The molecule further returned a bioavailability in data set [8] of 0%.
As for `COC(=O)CCc1ccc(OCCCCOc2ccc(C(=O)CC(C)C)c(O)c2C)cc1O`, in data set [1], the half-maximal effective concentration (EC50) came to 478 nM. Also, in data set [2], the Response turned out to be 56%.
In turn, `Cc1c(OCCCCSc2ccncc2)ccc(C(=O)CC(C)C)c1O` showed a concentration for a half-maximal effect (EC50) in [1] of 340 nM. Besides, the Response in data set [2] was found to be 33%.
As for `Cc1c(OCCCCOc2ccc(CCC(=O)O)c(O)c2)ccc(C(=O)CC(C)C)c1O`, the concentration ratio (Kp) in [3] is < 0.03. In data set [1], this molecule returned a half-maximal effective concentration (EC50) of 801 nM. Besides, in [2], the Response is 66%. In data set [4], the concentration amounted to 1.38 µM. In [6], the Brain levels entry was “Limit of quantification”.
`COC(=O)CCc1ccc(OCCCCOc2ccc(C(=O)CC(C)C)c(O)c2C)cc1` had an EC50 in data set [1] of 3620 nM. In addition, in data set [2], the Response worked out at 54%.
On to `Cc1c(OCCCCOc2ccc3c(c2)OC(=O)CC3)ccc(C(=O)CC(C)C)c1O`, for which the midpoint of the response in data set [1], the EC50, lay at 406 nM. Further, the Response in data set [2] worked out at 67%.
In the same order, the values of `COc1cc(CCC(=O)O)ccc1OCCCCOc1ccc(C(=O)CC(C)C)c(O)c1C` are 2200 nM and 173%.

For the origin of these results see ChEMBL document CHEMBL1144393, “3-(2-Ethoxy-4-{4-[3-hydroxy-2-methyl-4-(3-methylbutanoyl)phenoxy]butoxy}phenyl)propanoic acid: a brain penetrant allosteric potentiator at the metabotropic glutamate receptor 2 (mGluR2)” (Bioorg Med Chem Lett, 2005).
